# Screens as filed in PubChem BioAssay.
# Sampled rows, rich in hits. Any-hit rate of the full collection: about 2.4%.
# PfM18AAP inh-1: blocks P. falciparum M18 aspartyl aminopeptidase; recombinant PfM18AAP, H-Glu-NHMec fluorogenic cleavage; inhibition, % at 7.35 µM; 290,000 tested, 1.2% active;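 active = inhibition above the campaign mean inhibition over all tested compounds plus 3 SD, cut at about 28% in these data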;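 also: 0% = plate median of test compound wells and 100% = 2 mM ZnCl2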
# VIM-2 inhibitor: blocks Pseudomonas aeruginosa VIM-2 metallo-beta-lactamase | purified VIM-2, nitrocefin hydrolysis, epi-absorbance fluorescence | inhibition, % at 5.6 µM | 290,000 tested, 0.89% active;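 active = inhibition above the mean of all tested compounds plus 3 SD, cutoff set per screening run, cut at about 7.5% in these data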;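 also: red hydrolysis product quenches plate fluorescence so inhibitors raise well fluorescence; 0% = enzyme with DMSO and 100% = DMSO without enzyme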
# IMP-1 inh: blocks Pseudomonas aeruginosa IMP-1 metallo-beta-lactamase | purified IMP-1, nitrocefin hydrolysis, epi-absorbance fluorescence | 290,000 tested, 0.45% active | inhibition, % at 5.6 µM | AID 1556;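 active = inhibition above the mean plus 3 SD of all compounds in the same screening run, cut at about 4.5% in these data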;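 also: 0% = IMP-1 with DMSO and 100% = DMSO wells lacking enzyme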
#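 Assay system: purified IMP-1; Quantity: IMP-1 0.2 nM before substrate addition; Medium: HEPES buffer pH 7.1 with ZnSO4 and Brij 35; Incubation: 15 min enzyme–compound preincubation, then 25 min nitrocefin reaction, 25 °C; Signal: fluorescence quenching readout, ex 480/em 530 nm; Controls: DMSO with and without IMP-1; Repeats: singlicate testing.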
# sPLA2-III inh: Inhibits HGIII-sPLA2 liposome hydrolysis, primary screen | Q9NZ20 | inhibition, % at 12.2 µM | QFRET BODIPY PC-A2 liposome hydrolysis, fluorescence | 370,000 tested, 0.56% active;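 active = inhibition above mean plus 3 SD of compounds lying within the high and low control bounds, cut at about 19% in these data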;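 also: 0% = median of test compound wells and 100% = no enzyme DMSO wells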
# PfM18AAP inh-2: PfM18AAP inhibition, confirmation; shares compounds with PfM18AAP inh-1; recombinant PfM18AAP, H-Glu-NHMec fluorogenic cleavage; AID 2170; inhibition, % at 7.35 µM; 2,400 tested, 28% active;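 active = mean inhibition over replicate wells above the hit cutoff set for the earlier primary screen, cut at about 29% in these data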;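 also: 0% = median of test compound wells and 100% = 2 mM ZnCl2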
# CTSL1 counter: counter-screen for PFM18AAP inhibitors: confirmation of human cathepsin L inhibitors. purified cathepsin L1, Z-Leu-Arg-MCA fluorescence. shares compounds with PfM18AAP inh-1. AID 2178. inhibition, % at 5.96 µM. 2,400 tested, under 10 active;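 active = average inhibition across replicates above the hit cutoff set in the earlier primary screen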;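 also: 0% = median of test compound wells and 100% = Z-Phe-Ala-diazomethylketone 1 µM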
# Target sequence (P07711 whole entry, looked up): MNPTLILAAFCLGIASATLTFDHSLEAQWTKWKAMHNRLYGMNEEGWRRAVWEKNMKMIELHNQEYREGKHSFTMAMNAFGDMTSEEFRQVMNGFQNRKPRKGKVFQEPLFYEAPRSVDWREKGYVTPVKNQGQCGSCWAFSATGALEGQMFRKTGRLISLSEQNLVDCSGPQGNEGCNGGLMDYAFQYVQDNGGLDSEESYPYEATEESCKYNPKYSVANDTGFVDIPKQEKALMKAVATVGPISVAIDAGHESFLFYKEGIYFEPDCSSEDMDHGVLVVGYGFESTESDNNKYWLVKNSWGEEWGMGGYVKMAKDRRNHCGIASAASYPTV
# * marks the source's active call; other numbers are inactive results; . = no result given.
SMILES,PfM18AAP inh-1,VIM-2 inhibitor,IMP-1 inh,sPLA2-III inh,PfM18AAP inh-2,CTSL1 counter
O=C(Nn1cnnc1)c1cc2c(s1)CCCCC2,53.5*,0.3,-0.7,-8.3,55.1*,5.2
Cc1ccc(C)c(S(=O)(=O)NNC(=O)c2sc(NS(=O)(=O)c3ccccc3)nc2C)c1,36.1*,-3.2,-2.9,-11.7,-9.9,-0.6
COC(=O)C1Sc2[nH]c(=O)sc2C(c2ccc(Cl)cc2)C1C(=O)OC (centres undefined),-0.4,-3.0,-3.5,2.2,.,.
CCOC(=O)C1=C(C)NC(SCC(=O)OC)=C(C#N)C1c1ccc(C(=O)OC)cc1 (centres undefined),36.5*,-2.6,-2.8,-0.2,-12.1,4.6
COC(=O)c1c(N)sc(C(=O)NCCc2ccccc2)c1C,39.9*,-1.2,-2.2,-0.7,-10.7,-4.5
CCCNc1c(N)c(=O)oc2ccccc12,48.6*,0.2,-0.7,-5.4,-2.7,-5.7
Cc1oc2c(cc(NS(=O)(=O)c3cccs3)c3ccccc32)c1C(=O)OC(C)C,-11.9,2.4,0.4,-40.9,.,.
CCN(CC)c1ccc(N=CN2CCOCC2)cc1,34.5*,-2.0,-8.9,5.5,-27.5,-0.4
O=C(Nc1nc2c(Cl)ccc(Cl)c2s1)C1CC1,-0.5,-0.8,-1.5,-7.2,.,.
O=[N+]([O-])c1ccc(N/N=C/c2ccc[nH]2)cc1,34.7*,-4.3,-5.3,12.5,-31.4,3.6
CSc1nccc(-c2nn(-c3ccc(C)cc3)ccc2=O)n1,6.0,6.9,-1.5,1.9,.,.
CC(=O)Oc1cc2oc(=O)cc(C)c2cc1OC(C)=O,47.0*,-1.2,-3.1,4.2,75.3*,18.6*
Cc1cc2c(c(=O)o1)[C@@]1(C(=O)N(C)c3ccccc31)C1=C(CCCC1=O)O2,.,.,.,6.5,.,.
Cc1ccc2[nH]c(C)cc(=S)c2c1,-0.7,-0.1,-2.4,-8.1,.,.
Cn1c(=O)cc(OCC(=O)N2CCN(c3ccccc3Cl)CC2)c2ccccc21,.,.,.,4.4,.,.
O=C(OCc1cn(Cc2c(F)cccc2F)nn1)N1CCOCC1,.,.,.,5.7,.,.
COc1ccc(N2CCN(CC(=O)c3ccc(Cl)cc3)CC2)cc1,2.3,-2.2,-0.4,6.2,.,.
C[C@H](O)C#Cc1cnc2c(c1)C(=O)N([C@H](C)CO)C[C@@H](C)[C@@H](CN(C)Cc1ccc(-c3ccccc3)cc1)O2,.,.,.,-11.1,.,.
Cc1c(OCC(=O)OC(C)(C)C)ccc2c3c(c(=O)oc12)CCC3,-5.2,0.0,-5.2,-0.4,.,.
O=C(NNc1nc2ccccc2s1)c1ccc(F)cc1,32.4*,-5.1,-4.2,8.7,1.5,-0.2
Cc1c(Br)c(=O)oc2c(Br)c(O)c(O)cc12,39.5*,3.0,1.8,14.8,8.9,-9.9
CCC(=O)NNc1nc2c(C)c(C)ccc2s1,37.4*,-2.1,-2.4,-12.2,8.5,-2.3
COc1cccc(-c2cc(C(=O)NN3CCOCC3)c3ccccc3n2)c1,-1.9,-3.5,-4.3,8.1,.,.
COCCN(C(=O)COC(=O)CCC1CCCCC1)c1c(N)n(Cc2ccccc2)c(=O)[nH]c1=O,.,.,.,9.8,.,.
Cc1cccnc1C(c1ccc(F)cc1)N(C)C(=O)C1CCN(CCOc2ccc(Cl)cc2Cl)CC1 (centres undefined),.,.,.,-16.8,.,.
SMILES,PfM18AAP inh-1,VIM-2 inhibitor,IMP-1 inh,sPLA2-III inh,PfM18AAP inh-2,CTSL1 counter
O=C(O)CSCC(=O)N1CCc2c([nH]c3ccccc23)C1C(F)(F)F (centres undefined),-12.9,-0.6,-0.2,0.8,.,.
CCN(C(=O)C(C)N1C(=O)/C(=C/c2ccco2)SC1=S)C1CCS(=O)(=O)C1 (centres undefined),43.2*,-1.6,7.8*,-9.3,-43.1,2.4
Oc1ccc(/C=N/N2CCCCC2)cc1O,65.6*,-0.3,-3.1,-2.0,32.0*,-2.1
CCC(=O)NNc1nc2c(Cl)cccc2s1,33.1*,-2.5,-1.5,2.8,19.2,-3.3
NC(=O)C(=CNc1nc(-c2ccc(Cl)c(Cl)c2)cs1)C(N)=O,68.7*,2.7,-0.8,.,53.0*,-1.6
O=C(NNc1nc2c(F)cc(F)cc2s1)c1ccccc1,38.9*,-2.6,-1.9,12.9,23.3,1.9
COC(=O)[C@]12C[C@H](CC(=O)N3CCOCC3)C(=O)N(Cc3ccco3)C1=C[C@H](COCc1ccccc1)O[C@@H]2C,.,.,.,-0.7,.,.
Cc1c(NC(=O)CSc2nnc(-c3ccncc3)n2C)c(=O)n(-c2ccccc2)n1C,.,.,.,12.9,.,.
O=C1ON=C(c2ccccc2)/C1=C/c1ccc(O)c(O)c1,60.5*,-2.1,-4.7,7.9,37.0*,-3.8
COc1ccc(-c2nc(N/N=C(\C)c3ccc(O)cc3)c3ccccc3n2)cc1,63.1*,-3.8,-2.9,-19.9,-62.1,3.3
O=C(NCCc1ccccc1)OCc1cn(Cc2c(F)cccc2F)nn1,.,.,.,1.5,.,.
CC(C)CNC1=CC(=O)CC(c2ccco2)C1 (centres undefined),40.3*,-1.6,-2.1,-3.7,-15.5,-5.1
COc1ccc(-c2cn(-c3ccc(C)c(Cl)c3)c(=S)[nH]2)cc1OC,21.5,-3.6,-1.5,2.8,.,.
O=C(O)C1OC(Oc2c(-c3ccc(O)c(O)c3)oc3cc(O)cc(O)c3c2=O)C(O)C(O)C1O (centres undefined),64.7*,-0.3,-3.5,.,43.1*,4.1
O=c1c(O)c(-c2ccc(O)c(O)c2)oc2cc(O)cc(O)c12,76.1*,0.5,0.1,0.8,65.1*,-4.9
COC(=O)[C@]12C[C@H](CC(=O)N3CCN(C(=O)c4ccco4)CC3)C(=O)N(Cc3cccc4ccccc34)C1=C[C@H](COCc1ccccc1)O[C@@H]2C,.,.,.,-10.6,.,.
COc1ccc(NC(=O)NC2CCN(S(=O)(=O)c3ccc(F)cc3)CC2)cc1OC,.,.,.,0.2,.,.
COC(=O)c1ccc(CNC(=O)Cn2cnc3c(OCc4ccccc4)ncnc32)cc1,.,.,.,3.7,.,.
COc1ccc(N/N=C(\C=N\O)C(=O)c2ccc(OC)cc2)cc1,-4.8,-4.7,-0.1,-9.7,.,.
O=C(CCC(=O)N1CCN(c2ccc(O)cc2)CC1)c1ccc(Br)cc1,42.2*,1.5,-1.4,.,-19.3,2.4
NC(=S)Nc1cc(Cl)ccc1Cl,-9.4,0.6,0.8,1.5,.,.
CCOC(=O)C1=C(c2ccccc2)NC(=S)NC1c1cccc([N+](=O)[O-])c1 (centres undefined),3.3,-3.4,-1.7,15.6,.,.
S=C(Nc1ccc(Cl)cc1Cl)Nn1cnnc1,79.0*,-0.9,-0.9,4.7,77.3*,-0.3
O=C(O)C(Cc1c[nH]c2ccccc12)NS(=O)(=O)c1ccccc1 (centres undefined),1.4,-3.2,-0.8,-30.9,.,.
Cc1c(C#N)c(O)n(C)c(=O)c1N=Nc1ccc(S(N)(=O)=O)cc1,35.5*,10.0*,-5.2,-1.5,-39.7,4.7
SMILES,PfM18AAP inh-1,VIM-2 inhibitor,IMP-1 inh,sPLA2-III inh,PfM18AAP inh-2,CTSL1 counter
COC(=O)c1ccccc1CSc1nsc(/C=C/N(C)C)c1C#N,48.0*,-2.2,-2.5,.,6.0,2.0
COc1ccc(Cl)cc1Cn1c(C)c(C(=O)NCc2cccc(Cl)c2)sc1=O,.,.,.,-12.5,.,.
COc1cc(N/N=C/c2ccccc2O)ncn1,40.9*,-3.8,-4.2,1.4,-17.8,4.4
CCN(CC)S(=O)(=O)c1ccc(C(=O)Nn2cnnc2)cc1,81.0*,0.6,-2.1,-0.8,75.0*,6.9
CC(=O)NS(=O)(=O)c1ccc2sc(C)nc2c1,22.0,-3.6,-1.6,12.9,-31.7,0.5
CC(=O)Oc1ccc(C(=O)Nc2ccccc2C(=O)Nc2ccc(C(=O)O)cc2)cc1,1.9,0.2,-1.0,-7.1,.,.
